Experimental findings from ChEMBL document CHEMBL1687924, “Antiviral activity of seed extract from Citrus bergamia towards human retroviruses” (Bioorg Med Chem, 2011) are described below.

Data set [1] is described as follows: Cytotoxicity against human MOLT3 cells after 24 hrs by MTS assay. It counts as cell-based, MOLT-3. Put shortly: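 MOLT-3 cells (1 × 10^4) were exposed for 1 day in RPMI with 5% FBS to seven concentrations (1 ng/ml–1 mg/ml). MTS formazan formation was read at 490 nm after 1 h with reagent. Mean CC50 comes from three independent experiments.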
Data set [2] has as its system Human T-cell leukemia virus type I. The experiment in a line: Antiviral activity against Human T-cell leukemia/lymphoma virus type 1 infected in human PBMC assessed as inhibition of tax/rex gene expression at 22.93 ug/ml after 3 weeks post infection by quantitative real time RT-PCR. It counts as functional. To be noted: Primate T-lymphotropic virus 1, 504 h. For orientation: Real-time PCR tracks product formation cycle by cycle.

Data set [3] shares this test system. In words: Antiviral activity against Human T-cell leukemia/lymphoma virus type 1 infected in human PBMC assessed as inhibition of tax/rex gene expression after 3 weeks post infection by quantitative real time RT-PCR. It counts as functional, organism-based. Conditions: Primate T-lymphotropic virus 1, 504 h. Put shortly: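 PBMC infected with HTLV-1. Compounds were added at infection onset, then at half concentration on days 3, 7 and 10 pi; the vehicle was up to 0.5% methanol. Cells were harvested 3 weeks pi and debris removed on a density gradient. tax/rex mRNA was measured by SYBR RQ-PCR normalized to GUSB (2^-ΔΔCt). RQ-IC50 came from three experiments, each in triplicate.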

Data set [4] concerns Human immunodeficiency virus 1. In words: Antiviral activity against HIV1 infected in human PBMC assessed as inhibition of gag gene expression at 0.23 ug/ml after 5 days post infection by conventional RT-PCR. Conditions: Human immunodeficiency virus 1, 120 h.
Data set [5] has as its system Human immunodeficiency virus 1. In words: Antiviral activity against HIV1 infected in human PBMC assessed as inhibition of gag gene expression after 5 days post infection by quantitative real time RT-PCR. It counts as functional, organism-based. Conditions: Human immunodeficiency virus 1, 120 h. Put shortly: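 Donor PBMC (HIV-, HBV-, HCV-seronegative) stimulated overnight with PHA 2 µg/ml, then infected 2 h with clarified H9/HIV-1IIIB supernatant (20 ng/ml p24), then cultured with IL2 20 U/ml. Compounds added 4 h pre-infection and re-added daily at half concentration; vehicle ≤0.5% methanol. Harvest day 5; gag mRNA by SYBR RQ-PCR vs GUSB (2^-ΔΔCt); three experiments in triplicate; IC50.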

Data set [6] in a line: Cytotoxicity against PHA-stimutated human PBMC after 24 hrs by MTS assay. It counts as cell-based. To be noted: PHA-stimulated PBMC. On the technique in general: Formazan colour is commonly taken as a measure of viable cells.
Data set [7] in a line: Ratio of nevirapine CC50 to compound CC50 for human MOLT3 cells. It counts as ADME, cell-based, MOLT-3.
Data set [8] has as its system Human T-cell leukemia virus type I. The experiment in a line: Antiviral activity against Human T-cell leukemia/lymphoma virus type 1 infected in human PBMC assessed as inhibition of tax/rex gene expression at 5 ug/ml after 3 weeks post infection by quantitative real time RT-PCR. It counts as functional, organism-based. Put shortly:
(§1)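 Compound was added to PBMC cultures at the onset of HTLV-1 infection and re-added at half concentration on days 3, 7 and 10 pi, with 0.5% methanol as vehicle control. Cells were harvested 3 weeks pi and debris removed on a density gradient. Tax/rex mRNA was quantified by SYBR Green RT-PCR (40 cycles, 95/60 °C) against GUSB using the comparative Ct method.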

For data set [9], the system named is Human immunodeficiency virus 1. The experiment in a line: Antiviral activity against HIV1 infected in human PBMC assessed as inhibition of gag gene expression at 1 ug/ml after 5 days post infection by quantitative real time RT-PCR. It counts as functional, organism-based. Put shortly: (§2)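 PBMC were stimulated overnight with 2 µg/ml PHA and infected for 2 h with clarified H9/HIV-1IIIB supernatant at 20 ng/ml p24. They were then cultured with IL-2 20 U/ml. Compound was added 4 h before infection and re-added daily at half concentration, with 0.5% methanol as vehicle control. At 5 days pi, gag mRNA was measured by SYBR Green RQ-PCR in triplicate, normalized to GUSB (2^-ΔΔCt).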

Data set [10] is described as follows: Ratio of zidovudine CC50 to compound CC50 for human MOLT3 cells. It counts as ADME, cell-based, MOLT-3.
The target in data set [11] is Human immunodeficiency virus type 1 reverse transcriptase (Human immunodeficiency virus 1, UniProt Q72547). The experiment in a line: Inhibition of HIV1 3B reverse transcriptase activity. Put shortly:
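Commercial purified HIV-1 RT replaced the virion lysate in the same cell-free reverse transcription/20-cycle amplification assay. RTIC50 came from band densitometry over three independent experiments, with no compound pre-activation.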

A short description of data set [12]: Ratio of CC50 for PHA-stimulated human PBMC to IC50 for HIV1 infected in human PBMC.
For data set [13], the system named is Human T-cell leukemia virus type I. In words: Ratio of IC50 for nevirapine to compound IC50 for Human T-cell leukemia/lymphoma virus type 1 reverse transcriptase activity.
Data set [14] is described as follows: Ratio of Lamivudine CC50 to compound CC50 for human MOLT3 cells. It counts as ADME, cell-based, MOLT-3.
Data set [15] in a line: Inhibition of Human T-cell leukemia/lymphoma virus type 1 reverse transcriptase activity infected in human MT2 cells assessed as level of p19 antigen. It counts as cell-based, Human T-cell leukemia virus type I. Conditions: Primate T-lymphotropic virus 1, MT2.
Data set [16] has as its system Human immunodeficiency virus 1. In words: Antiviral activity against HIV1 infected in human PBMC assessed as inhibition of gag gene expression at 0.27 ug/ml after 5 days post infection by quantitative real time RT-PCR. It counts as functional. To be noted: Human immunodeficiency virus 1, 120 h.
For data set [17], the system named is Human immunodeficiency virus 1. In words: Antiviral activity against HIV1 infected in human PBMC assessed as inhibition of gag gene expression at 10 ug/ml after 5 days post infection by quantitative real time RT-PCR. It counts as functional, organism-based. Put shortly: as §2
Data set [18] deals with Human T-cell leukemia virus type I. In words: Antiviral activity against Human T-cell leukemia/lymphoma virus type 1 infected in human PBMC assessed as inhibition of tax/rex gene expression at 10 ug/ml after 3 weeks post infection by quantitative real time RT-PCR. It counts as functional, organism-based. Put shortly: as §1
The test system is the same in data set [19]. In words: Antiviral activity against Human T-cell leukemia/lymphoma virus type 1 infected in human PBMC assessed as inhibition of tax/rex gene expression at 0.27 ug/ml after 3 weeks post infection by quantitative real time RT-PCR. It counts as functional. To be noted: Primate T-lymphotropic virus 1, 504 h.

The structures appear in SMILES notation. ≈ marks a conversion by molar mass, not a printed value. Calls of active or inactive are those of the source. No cut-off for these calls is given here.

Regarding `Nc1ccn([C@@H]2CS[C@H](CO)O2)c(=O)n1` [LAMIVUDINE], the half-maximal cytotoxic concentration (CC50) – broadly, the concentration that lowers cell viability or growth by half – at 24 h in data set [1] was found to be 5.94 µg/mL (≈ 25.9 µM); in data set [6] it was 53 µg/mL (≈ 231 µM). In addition, in data set [2], the inhibition – broadly, how much of the control response was suppressed – at 22.93 µg/mL amounted to 100%. Further, the IC50 (commonly the concentration that inhibits the measured activity by half) in [3] was 14.2 µg/mL (≈ 62.1 µM); in data set [5], 0.19 µg/mL (≈ 0.829 µM). In data set [4], the inhibition at 0.23 µg/mL was determined as 100%.

Regarding `CC1(C)O[C@H]2CC(=O)OC[C@]23[C@H]2CC[C@@]4(C)[C@H](c5ccoc5)OC(=O)[C@H]5O[C@]54[C@]2(C)C(=O)C[C@@H]13` [LIMONIN], the CC50 at 24 h stood at 202 µg/mL (≈ 428 µM) in data set [1] and 452 µg/mL (≈ 960 µM) in data set [6]. In addition, the values for the selectivity ratio in [7], in data set [10] and in data set [14] were 10, 62 and 33, respectively. The inhibition entry in data set [8] and in [9] was “Active” each time. Moreover, the half-inhibitory concentration (IC50) in [3] is 1.07 µg/mL (≈ 2.27 µM); in data set [5], 0.92 µg/mL (≈ 1.96 µM); in [11], 8.99 nM; in data set [15], 0.00031 µg/mL (≈ 0.000659 µM). For the same molecule, the “Ratio CC50/IC50” value in data set [12] was determined as 450. Besides, the Ratio IC50 in [13] was greater than 1000.

`Cc1ccnc2c1NC(=O)c1cccnc1N2C1CC1` [NEVIRAPINE]: the CC50 at 24 h in data set [1] came out at 20.1 µg/mL (≈ 75.3 µM); in [6], 40.9 µg/mL (≈ 154 µM). The inhibition at 0.27 µg/mL in data set [16] came to 100%. Besides, in [15], the half-inhibitory concentration (IC50) was greater than 0.266 µg/mL.

For `CC(=O)O[C@H]1CC(=O)OC(C)(C)[C@@H]2CC(=O)[C@]3(C)[C@H](CC[C@@]4(C)[C@@H](c5ccoc5)OC(=O)[C@H]5O[C@]543)[C@@]12C` [NOMILIN], the CC50 at 24 h in data set [1] came out at 756 µg/mL (≈ 1470 µM); in data set [6] it was 692 µg/mL (≈ 1340 µM). The selectivity ratio was found to be 40 in data set [7], 230 in data set [10] and 130 in data set [14]. In addition, the IC50 in [3] is 3.98 µg/mL (≈ 7.73 µM); in data set [5] it was 13 µg/mL (≈ 25.3 µM); in data set [11], 6.65 nM; in data set [15], 0.0026 µg/mL (≈ 0.00505 µM). Moreover, the inhibition result in data set [17] and in [18] was “Active” in each case.

For the molecule `Cc1cn([C@H]2C[C@H](N=[N+]=[N-])[C@@H](CO)O2)c(=O)[nH]c1=O` [ZIDOVUDINE], the CC50 at 24 h in data set [1] stood at 3.24 µg/mL (≈ 12.1 µM); in data set [6], 31.2 µg/mL (≈ 117 µM). Also, in [3], the IC50 came to 0.16 µg/mL (≈ 0.599 µM). Moreover, the inhibition at 0.27 µg/mL in data set [16] and in data set [19] was 100% each time.
